# This is a sample that favours compounds with a hit; in the whole collection about 1.8% have one here.
# Scp1 inh = inhibitors of human Scp-1 phosphatase; AID 493091; Recombinant Scp1, phosphopeptide, malachite green phosphate absorbance; 340,000 tested, 0.88% active; inhibition, % at 20 µM;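 active = inhibition above about 50% at 20 µM, limit read from the data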;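 note: plate controls were DMSO wells with enzyme for no effect and wells lacking enzyme for full effect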
# Target sequence (Q9GZU7 76-261 limits assumed): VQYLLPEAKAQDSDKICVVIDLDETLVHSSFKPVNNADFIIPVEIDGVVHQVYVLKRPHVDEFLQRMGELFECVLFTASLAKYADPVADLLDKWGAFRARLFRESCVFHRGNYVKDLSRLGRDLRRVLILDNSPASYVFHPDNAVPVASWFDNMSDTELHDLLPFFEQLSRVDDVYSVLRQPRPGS
#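 Material: truncated SCP-1 phosphatase (76-261aa) / Buffer or medium: 50 mM Tris acetate pH 5.5, 0.005% Tween-20, 10 mM MgCl2 / Compound dosing: one concentration, 20 µM, with 1.0% DMSO / Incubation: 45 min room-temperature reaction, 5 min colour, 30 min stabiliser / Detection: colorimetric free-phosphate detection, absorbance 630 nm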
# HKDC1 inh = HKDC1 (human) hexokinase inhibition | 340,000 tested, 0.16% active | recombinant HKDC1, G6PDH/diaphorase resazurin coupled fluorescence | Q2TB90 | inhibition, % at 20 µM;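 active = inhibition above about 35% when tested at 20 µM, limit read from the data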;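 note: plate controls were DMSO wells with enzyme for no effect and DMSO wells lacking enzyme for full effect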
#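 Assay system: recombinant HKDC1 hexokinase; detection: coupled resazurin fluorescence, excitation 525 nm, emission 613 nm; benchmarks: DMSO-plus-enzyme-mix negative control, buffer-substituted positive control; compound dosing: single 20 µM dose; schedule: 90 min at room temperature in dark; also added: glucose plus 1 mM ATP as hexokinase substrates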
# STEP inh = inhibitors of human striatal-enriched phosphatase STEP; P54829; recombinant STEP, OMFP fluorogenic substrate, fluorescence; inhibition, % at 20 µM; 360,000 tested, 0.25% active; AID 588621;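 active = inhibition at 20 µM, scaled per plate between control wells, above about 37%, limit read from the data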;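 note: 0% = DMSO with enzyme and substrate and 100% = substrate only without enzyme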
#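 Test system: STEP tyrosine phosphatase / Reagent: OMFP at 25 µM / Doses: 20 µM, 1% DMSO / Read-out: percent inhibition scaled to no-enzyme and uninhibited-enzyme controls, plate-pattern corrected / Detection: FITC-channel fluorescence of OMFP product / Medium: Bis-Tris buffer pH 6.0, 2.5 mM DTT, 0.005% Tween 20 / Schedule: 20 min at room temperature, dark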
# LMPTP inh = LMPTP (human) inhibition; AID 651560; 360,000 tested, 0.22% active; P24666; recombinant LMPTP-A, OMFP fluorogenic substrate, fluorescence intensity; inhibition, % at 20 µM;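 active = compounds that cut the enzyme signal by at least half of the control window in the single-dose screen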;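 note: plate controls were DMSO wells with enzyme plus substrate for no effect and substrate without enzyme for full effect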
# Target sequence (P24666 whole entry, looked up): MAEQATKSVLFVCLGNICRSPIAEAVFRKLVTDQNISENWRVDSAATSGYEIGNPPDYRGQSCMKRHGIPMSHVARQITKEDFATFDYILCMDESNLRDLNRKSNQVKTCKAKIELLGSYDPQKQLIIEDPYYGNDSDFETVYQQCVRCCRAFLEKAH
#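 Test system – LMPTP-A phosphatase enzyme · Quantity – 0.625 nM LMPTP-A final · Reagent – OMFP substrate, 400 µM final · Dosing – one test concentration per compound, 20 µM, with 3% DMSO overall · Timing – 50 min enzyme reaction at room temperature, protected from light · Detection – fluorescence intensity · Controls – substrate-only low control, DMSO enzyme-plus-substrate high control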
# DNMT1 block = blocks human DNA methyltransferase DNMT1 | DNMT1 molecular beacon, Hinp1I cleavage, fluorescence | P26358 | AID 588458 | 360,000 tested, 0.83% active | inhibition (reported as % activation of signal), % at 10 µM; in the data active = inhibition above about 50%
# SUMO1 PPI mod = modulators of human SUMO1-mediated protein-protein interactions; P63165; SUMO1 binding to a labelled peptide, TR-FRET, 1 h; inhibition, % at 20 µM; 360,000 tested, 0.33% active; in the data active = inhibition above about 37%
# Target sequence (P63165 whole entry, looked up): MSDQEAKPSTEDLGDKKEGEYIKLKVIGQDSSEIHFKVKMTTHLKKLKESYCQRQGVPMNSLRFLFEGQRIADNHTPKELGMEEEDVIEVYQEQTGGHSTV
# DNMT1 inh conf = DNMT1 inhibition confirmation, single concentration | shares compounds with DNMT1 block | AID 602385 | DNMT1 molecular beacon HinP1I cleavage, fluorescence | 2,300 tested, 8% active | inhibition, % at 10 µM;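 active = average inhibition of at least 30% in the single-concentration confirmation test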
# Beacon interf = counter-screen for DNMT1 inhibitors: spectral interference; shares compounds with DNMT1 block; 2,300 tested, 1% active; DNMT1 molecular beacon spectral interference counterscreen, fluorescence 485/520; activation (fluorescence interference), % at 10 µM; AID 602387;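 active = activation of at least 30% at 10 µM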;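 note: DNMT1 catalytic domain with a HinP1I cleavage step and a FAM/dabcyl DNA beacon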
# * = called active by the depositor; / = no result given.
SMILES,Scp1 inh,HKDC1 inh,STEP inh,LMPTP inh,DNMT1 block,SUMO1 PPI mod,DNMT1 inh conf,Beacon interf
COCCNc1nc(NCCOc2ccccc2)c2sc(-c3ccccc3)cc2n1,/,/,11,5,-22,1,/,/
CC(=O)NC12CC3CC(C1)CC(C(=O)OCC(=O)c1cc(C)n(C)c1C)(C3)C2,-3,-3,2,-1,51*,0,3,2
CCc1ccccc1CC1CN(Cc2ccccc2)Cc2ccccc2N1c1ccc(OC)cc1 (centres undefined),/,/,/,3,/,0,/,/
Cn1c(NCc2cccnc2)nc2cc(-c3ccc(C(=O)N4CCOCC4)cc3)sc2c1=O,/,/,-4,3,-5,-26,/,/
S=c1[nH]nc(-c2n[nH]c3c2CCC3)n1/N=C/C=C/c1ccco1,-4,2,6,1,51*,23,6,6
COc1ccc(C(=O)NCC(=O)OCC(=O)c2ccccc2Br)cc1OC,/,/,0,-1,-1,4,/,/
O=C(O)CN1C(=O)/C(=C\c2cccc(OCc3ccccc3F)c2)SC1=S,-9,19,2,1,8,-13,/,/
COc1ccc(/C=N/Nc2ccc([N+](=O)[O-])cc2S(=O)(=O)N2CCN(C)CC2)cc1,2,13,-15,-1,56*,6,1,6
O=C(CSc1nc2c(sc3ccccc32)c(=O)n1CCc1ccccc1)NCc1ccco1,5,-5,2,-1,65*,0,3,-4
CC(/C=C1\SC(=S)N(CCC(=O)Nc2cccc(C(=O)O)c2)C1=O)=C\c1ccccc1,-9,11,3,12,80*,16,12,2
Cc1ccc(C(=O)NCCNC(=O)c2cccnc2)cc1,27,-7,-2,-1,1,2,/,/
CCOc1cccc(C(=O)Nc2cccc(-c3nnc(-c4ccccc4)o3)c2)c1,0,4,2,4,-1,-1,/,/
C=CCNC(=S)N1CCN(c2cc3c(cc2F)c(=O)c(C(=O)O)cn3CC)CC1,-18,-3,1,19,-1,7,/,/
CC(C)N(C)c1ncnc2c1ncn2[C@H]1CN(Cc2ccc(Cl)cc2)C[C@@H](CO)O1,/,/,1,-1,-4,3,/,/
O=C1NC(=S)SC1=Cc1ccccc1Br,-5,12,-1,2,4,11,/,/
Cc1nc(-c2cc(C#N)c(=O)[nH]c2C)cs1,-10,8,0,-2,-3,0,/,/
COc1ccc2c(c1)CCc1c(C(=O)N3CCOCC3)noc1-2,-9,-10,1,0,-2,-1,/,/
CC(C)Cc1nnc(NC(=O)Cc2cccs2)s1,19,-6,10,6,63*,1,20,-3
O=C(CSc1nnc2ccccn12)Nc1cccc(-c2nc3ccccc3s2)c1,-7,-5,2,3,61*,-2,1,-7
O=C(N/N=C/c1ccc2c(c1)OCO2)c1sc2cc(Cl)ccc2c1Cl,3,-5,5,2,67*,-2,4,-5
Clc1ccc(CNc2ccc3nnc(-c4ccccc4)n3n2)cc1,3,6,0,8,66*,3,0,-2
CCCCCCCC(=O)Nc1ccc(C(=O)N/N=C/c2cccc([N+](=O)[O-])c2)cc1,96*,-4,24,0,78*,0,5,2
